For orientation: IC50 means the concentration that inhibits the measured activity by half. Usually Km stands for the substrate concentration at which the rate is half of its maximum.

Six molecules from ChEMBL document CHEMBL1143127 (Bioorg Med Chem, 2008) can be followed below.

Data set [1] has as its system T47D. Nature of the data set: Antiproliferative activity against estrogen receptor positive human T47D cells at 0.01 uM after 8 days relative to control. It is filed as functional, cell-based. In a few lines:
(§1)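 Estrogen-starved cells, resuspended in phenol red-free medium (RPMI for T-47D, DME-F12 for MCF-7) with insulin (50 ng/mL) and 5% dextran-coated charcoal-treated FBS, seeded 3000 cells/well. After 48 h medium replaced with compound dilutions (0.01, 0.1, 1 μM), renewed every 2 days for 8 days. Growth read by CellTiter 96 Aqueous assay; control = 100%; triplicate, mean ± SEM.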

Data set [2] relates to MCF7. Nature of the data set: Antiproliferative activity against estrogen receptor positive human MCF7 cells at 0.1 uM after 8 days relative to control. It is filed as functional. In a few lines: as §1
In data set [3] the test system is T47D. Nature of the data set: Antiproliferative activity against estrogen receptor positive human T47D cells at 0.1 uM after 8 days relative to control. It is filed as functional, cell-based. In a few lines: as §1
Data set [4] concerns T47D. As to the kind of experiment: Antiproliferative activity against estrogen receptor positive human T47D cells at 1 uM after 8 days relative to control. It is filed as functional. In a few lines:
as §1

Data set [5] concerns the target T1, 17-beta-hydroxysteroid dehydrogenase type 2 (Homo sapiens) (UniProt P37059).
T1 sequence (whole entry): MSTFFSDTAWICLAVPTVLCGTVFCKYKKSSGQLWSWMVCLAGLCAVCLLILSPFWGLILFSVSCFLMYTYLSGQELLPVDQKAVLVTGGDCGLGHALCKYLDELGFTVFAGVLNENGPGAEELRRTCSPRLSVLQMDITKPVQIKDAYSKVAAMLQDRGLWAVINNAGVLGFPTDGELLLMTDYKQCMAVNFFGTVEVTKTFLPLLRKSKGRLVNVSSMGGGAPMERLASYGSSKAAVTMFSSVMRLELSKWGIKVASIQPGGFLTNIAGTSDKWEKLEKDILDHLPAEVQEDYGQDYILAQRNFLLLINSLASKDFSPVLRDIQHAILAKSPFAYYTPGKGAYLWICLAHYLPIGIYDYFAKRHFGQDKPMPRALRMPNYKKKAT
Nature of the data set: Inhibition of 17beta-HSD2 over-expressed in HEK293 cells assessed as inhibition of transformation of [14C]-estrogen into [14C]-estrone at 10 uM. Type of data set: cell-based.

For data set [6], the system named is MCF7. As to the kind of experiment: Reversal of estrogen-induced proliferation in estrogen-sensitive human MCF7 cells at 0.5 uM after 8 days relative to control. Type of data set: functional, cell-based. In short, it runs like this: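 Antiestrogenic test: MCF-7 cells plated in phenol red-free DME-F12 with charcoal-stripped FBS; two days later incubated 8 days with E₂ (0.1 nM) plus compound (0.5 μM), pure antiestrogen EM-139 (0.5 μM) as reference, medium changed every second day. CellTiter 96 Aqueous read-out; triplicate, mean ± SEM.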

For data set [7], the target named is T2, 17-beta-hydroxysteroid dehydrogenase type 1 (Homo sapiens, UniProt P14061).
T2 sequence (P14061 whole entry): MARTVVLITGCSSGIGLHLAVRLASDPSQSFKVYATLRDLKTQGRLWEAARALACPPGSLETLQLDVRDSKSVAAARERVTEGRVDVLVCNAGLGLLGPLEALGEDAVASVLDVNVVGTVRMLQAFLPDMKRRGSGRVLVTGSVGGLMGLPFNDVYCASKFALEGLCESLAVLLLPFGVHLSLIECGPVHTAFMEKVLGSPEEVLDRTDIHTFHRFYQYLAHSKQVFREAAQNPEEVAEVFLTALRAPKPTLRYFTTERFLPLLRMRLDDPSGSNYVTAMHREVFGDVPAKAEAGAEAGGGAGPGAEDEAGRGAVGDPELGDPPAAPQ
As to the kind of experiment: Inhibition of 17beta-HSD1 in human T47D cells assessed as inhibition of transformation of [14C]-estrone into [14C]estrogen. It is filed as cell-based.

Data set [8] concerns T47D. As to the kind of experiment: Reduction of estrone-induced human T47D cell growth at 0.5 uM after 8 days relative to control. Type of data set: functional. On the set-up: scale not given: the % may be the effect or the level left. In a few lines:
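T-47D cells in estrogen-free phenol red-free RPMI with insulin and 5% charcoal-stripped FBS, grown 8 days with E₁ (0.01, 0.1, 1 or 5 nM) plus inhibitor (0.05–1 μM), medium changed every 2 days. Proliferation by CellTiter 96 Aqueous assay; growth without E₁ and inhibitor = 100%. Triplicate, mean ± SEM; Duncan–Kramer test.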

Substrate in data set [9]: C[C@]12CC[C@@H]3c4ccc(O)cc4CC[C@H]3[C@@H]1CCC2=O
Substrate in data set [10]: C[C@]12CC[C@@H]3c4ccc(O)cc4CC[C@H]3[C@@H]1CC[C@@H]2O

The source made the active and inactive calls. No cut-off for these calls is given here.

Consider `COc1cc2c(cc1O)CC[C@@H]1[C@@H]2CC[C@]2(C)[C@@H](O)[C@@H](Cc3cccc(C(N)=O)c3)C[C@@H]12`, for which the outcome in the data set on T47D [1] and in the data set with T47D [3] was inactive. Further, the Activity in the data set on MCF7 [2] is reported as 21%; in the data set with T47D [4], 41%.

`C[C@]12CC[C@@H]3c4ccc(O)cc4CC[C@H]3[C@@H]1C[C@H](Cc1cccc(C(N)=O)c1)[C@@H]2O`: the result (in [5]; in the data set on MCF7 [6]) was inactive. For the same molecule, in data set [7], the IC50 worked out at 44 nM. The Activity in the data set on T47D [8] is given as 62%.

For `C[C@]12CC[C@@H]3c4ccc(O)cc4CC[C@H]3[C@@H]1C[C@H](Cc1cccc(C(N)=O)c1)C2=O`, the IC50 in [7] stood at 171 nM.

As to `C[C@]12CC[C@@H]3c4ccccc4CC[C@H]3[C@@H]1C[C@H](Cc1cccc(C(N)=O)c1)[C@@H]2O`, the result with T47D [1] and in the data set with T47D [3] was inactive. The Activity stood at 31% with MCF7 [2] and 47% with T47D [4].

Consider `CCCCN(C)C(=O)CCCCCCCCCC[C@@H]1Cc2cc(O)ccc2[C@H]2CC[C@]3(C)[C@@H](O)[C@H](Cl)C[C@H]3[C@H]12`, for which the outcome in the data set on MCF7 [6] was Active.

B1: 17-beta-hydroxysteroid dehydrogenase type 1 (Homo sapiens), P14061 (protein)
chain: T2 sequence (P14061 whole entry)
As to B1, the Michaelis constant (Km) in [9] worked out at 0.03 µM; in data set [10], 4.6 µM.
